Data taken from ChEMBL document CHEMBL1926565, “Synthesis, antiproliferative activities and telomerase inhibition evaluation of novel asymmetrical 1,2-disubstituted amidoanthraquinone derivatives” (Eur J Med Chem, 2012).

What was measured:
[1] = tested on: U-251; assay: Cytotoxicity against human U251 cells assessed as cellular growth at 10 uM; format: functional
[2] = tested on: COLO 205; assay: Cytotoxicity against human COLO205 cells assessed as cellular growth at 10 uM; format: functional
Procedure, shortened: (§1)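 Single-dose screen run by the NCI across its 60-human-tumour-cell-line panel; growth recorded for each cell line.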

[3] = tested on: NCI-H460; assay: Cytotoxicity against human NCI-H460 cells assessed as cellular growth at 10 uM; format: functional; procedure, shortened: as §1
[4] = tested on: 786-0; assay: Cytotoxicity against human 786-0 cells assessed as cellular growth at 10 uM; format: functional; procedure, shortened: as §1
[5] = tested on: UACC-62; assay: Cytotoxicity against human UACC62 cells assessed as cellular growth at 10 uM; format: functional
[6] = tested on: OVCAR-4; assay: Cytotoxicity against human OVCAR4 cells assessed as cellular growth at 10 uM; format: functional; procedure, shortened: as §1
[7] = tested on: MOLT-4; assay: Cytotoxicity against human MOLT4 cells assessed as cellular growth at 10 uM; format: functional; procedure, shortened: as §1
[8] = molecular target: Telomerase reverse transcriptase (Homo sapiens) (UniProt O14746); assay: Residual activity of human TERT in H1299 cells at 100 uM after 24 hrs by SEAP reporter gene assay
Sequence of Telomerase reverse transcriptase (Homo sapiens) (O14746 whole entry): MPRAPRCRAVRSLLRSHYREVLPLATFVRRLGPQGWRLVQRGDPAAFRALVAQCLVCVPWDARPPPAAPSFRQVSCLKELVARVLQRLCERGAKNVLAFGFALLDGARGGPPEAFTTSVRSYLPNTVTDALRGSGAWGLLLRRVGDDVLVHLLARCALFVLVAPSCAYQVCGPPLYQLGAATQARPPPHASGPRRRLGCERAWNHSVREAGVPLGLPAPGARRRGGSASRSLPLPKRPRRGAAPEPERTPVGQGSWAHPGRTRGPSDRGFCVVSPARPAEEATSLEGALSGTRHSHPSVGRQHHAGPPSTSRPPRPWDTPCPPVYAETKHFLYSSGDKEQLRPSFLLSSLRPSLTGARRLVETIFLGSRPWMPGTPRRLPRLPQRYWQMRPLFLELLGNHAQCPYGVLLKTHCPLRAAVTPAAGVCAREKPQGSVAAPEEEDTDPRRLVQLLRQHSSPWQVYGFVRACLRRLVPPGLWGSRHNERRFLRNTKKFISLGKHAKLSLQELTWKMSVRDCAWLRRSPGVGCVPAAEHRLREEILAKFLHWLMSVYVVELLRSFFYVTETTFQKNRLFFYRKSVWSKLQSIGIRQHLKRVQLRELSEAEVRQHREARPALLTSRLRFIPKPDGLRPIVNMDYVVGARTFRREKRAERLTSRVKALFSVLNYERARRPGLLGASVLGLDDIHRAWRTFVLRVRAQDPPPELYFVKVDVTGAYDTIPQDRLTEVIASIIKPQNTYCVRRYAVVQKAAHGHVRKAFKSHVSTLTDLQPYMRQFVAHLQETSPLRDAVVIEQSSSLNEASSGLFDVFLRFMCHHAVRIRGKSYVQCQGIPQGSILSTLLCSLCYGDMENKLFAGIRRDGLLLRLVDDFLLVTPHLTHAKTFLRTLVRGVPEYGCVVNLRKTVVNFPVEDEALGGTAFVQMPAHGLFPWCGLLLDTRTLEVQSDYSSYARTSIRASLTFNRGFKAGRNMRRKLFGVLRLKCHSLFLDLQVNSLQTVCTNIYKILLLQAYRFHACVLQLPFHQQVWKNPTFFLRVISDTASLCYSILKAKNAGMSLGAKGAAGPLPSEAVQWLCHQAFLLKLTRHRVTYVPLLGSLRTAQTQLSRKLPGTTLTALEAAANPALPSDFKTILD

[9] = tested on: HOP-62; assay: Cytotoxicity against human HOP62 cells assessed as cellular growth at 10 uM; format: functional; procedure, shortened: as §1
[10] = tested on: MDA-MB-231; assay: Cytotoxicity against human MDA-MB-231 cells assessed as cellular growth at 10 uM; format: functional; procedure, shortened: as §1
[11] = molecular target: Telomerase reverse transcriptase (Homo sapiens) (UniProt O14746); assay: Residual activity of human TERT in H1299 cells at 1 uM after 24 hrs by SEAP reporter gene assay
[12] = tested on: HOP-92; assay: Cytotoxicity against human HOP92 cells assessed as cellular growth at 10 uM; format: functional; procedure, shortened: as §1
[13] = tested on: HL-60(TB); assay: Cytotoxicity against human HL-60(TB) cells assessed as cellular growth at 10 uM; format: functional; procedure, shortened: as §1
[14] = tested on: TK-10; assay: Cytotoxicity against human TK10 cells assessed as cellular growth at 10 uM; format: functional
[15] = tested on: ACHN; assay: Cytotoxicity against human ACHN cells assessed as cellular growth at 10 uM; format: functional; procedure, shortened: as §1
[16] = tested on: NCI-H23; assay: Cytotoxicity against human NCI-H23 cells assessed as cellular growth at 10 uM; format: functional; procedure, shortened: as §1
[17] = tested on: OVCAR-3; assay: Anticancer activity against human OVCAR3 cells; format: functional
Procedure, shortened: (§2)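 NCI 60-human-tumour-cell-line panel. Selected analogues were first run at one dose, then some were carried into multi-dose testing. GI50 (50% growth inhibition), TGI (total growth inhibition) and LC50 (50% cell kill) were read as values interpolated where the dose–response curves cross these levels.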

[18] = tested on: OVCAR-5; assay: Anticancer activity against human OVCAR5 cells; format: functional; procedure, shortened: as §2
[19] = tested on: SK-OV-3; assay: Anticancer activity against human SKOV3 cells; format: functional; procedure, shortened: as §2
[20] = tested on: PC-3; assay: Anticancer activity against human PC3 cells; format: functional; procedure, shortened: as §2
[21] = tested on: NCI-H322M; assay: Anticancer activity against human NCI-H322M cells; format: functional; procedure, shortened: as §2
[22] = tested on: COLO 205; assay: Anticancer activity against human COLO205 cells; format: functional; procedure, shortened: as §2
[23] = tested on: KM12; assay: Anticancer activity against human KM12 cells; format: functional; procedure, shortened: as §2
[24] = tested on: NCI-H460; assay: Anticancer activity against human NCI-H460 cells; format: functional; procedure, shortened: as §2
[25] = tested on: MDA-MB-435; assay: Anticancer activity against human MDA-MB-435 cells; format: functional; procedure, shortened: as §2
[26] = tested on: SK-MEL-28; assay: Anticancer activity against human SK-MEL-28 cells; format: functional; procedure, shortened: as §2
[27] = tested on: HCC 2998; assay: Anticancer activity against human HCC2998 cells; format: functional; procedure, shortened: as §2
[28] = tested on: RXF 393; assay: Anticancer activity against human RXF393 cells; format: functional; procedure, shortened: as §2
[29] = tested on: HOP-92; assay: Anticancer activity against human HOP92 cells; format: functional; procedure, shortened: as §2
[30] = tested on: 786-0; assay: Anticancer activity against human 786-0 cells; format: functional; procedure, shortened: as §2
[31] = tested on: EKVX; assay: Cytotoxicity against human EKVX cells assessed as cellular growth at 10 uM; format: functional; procedure, shortened: as §1
[32] = tested on: A549; assay: Anticancer activity against human A549 cells; format: functional; procedure, shortened: as §2
[33] = tested on: IGROV-1; assay: Anticancer activity against human IGROV1 cells; format: functional; procedure, shortened: as §2
[34] = tested on: OVCAR-8; assay: Anticancer activity against human OVCAR8 cells; format: functional; procedure, shortened: as §2
[35] = tested on: HOP-62; assay: Anticancer activity against human HOP62 cells; format: functional; procedure, shortened: as §2
[36] = tested on: NCI/ADR-RES; assay: Anticancer activity against human NCI/ADR-RES cells; format: functional; procedure, shortened: as §2
[37] = tested on: SN12C; assay: Anticancer activity against human SN12C cells; format: functional; procedure, shortened: as §2
[38] = tested on: SK-MEL-2; assay: Anticancer activity against human SK-MEL-2 cells; format: functional; procedure, shortened: as §2
[39] = tested on: OVCAR-4; assay: Anticancer activity against human OVCAR4 cells; format: functional; procedure, shortened: as §2
[40] = Anticancer activity against human Hs 578T cells; format: functional; procedure, shortened: as §2
[41] = tested on: TK-10; assay: Anticancer activity against human TK10 cells; format: functional
[42] = tested on: ACHN; assay: Anticancer activity against human ACHN cells; format: functional; procedure, shortened: as §2
[43] = tested on: UO-31; assay: Anticancer activity against human UO31 cells; format: functional
[44] = tested on: T47D; assay: Anticancer activity against human T47D cells; format: functional
[45] = tested on: DU-145; assay: Anticancer activity against human DU145 cells; format: functional; procedure, shortened: as §2
[46] = tested on: U-251; assay: Anticancer activity against human U251 cells; format: functional
[47] = tested on: EKVX; assay: Anticancer activity against human EKVX cells; format: functional; procedure, shortened: as §2
[48] = tested on: SF-268; assay: Anticancer activity against human SF268 cells; format: functional; procedure, shortened: as §2
[49] = read-out: LC50 (the source's name)

Cc1ccc(C(=O)Nc2ccc3c(c2NC(=O)c2ccc(C)cc2)C(=O)c2ccccc2C3=O)cc1
Activity [1]: 91.73% | Activity [2]: 108.57% | Activity [3]: 88.62% | Activity [4]: 116.17% | Activity [5]: 87.5% | Activity [6]: 104.32% | Activity [7]: 89.63% | residual activity [8]: 30% | Activity [9]: 105.23% | Activity [10]: 93.29% | residual activity [11]: 108% | Activity [12]: 91.21% | Activity [13]: 73.11% | Activity [14]: 124.91% | Activity [15]: 112.43% | Activity [16]: 90.57%

Cc1ccc(C(=O)Nc2c(NC(=O)CN3CCN(C)CC3)ccc3c2C(=O)c2ccccc2C3=O)cc1
GI50 [17]: 2.43 µM | CC50 [17, 49]: > 100 µM | GI50 [18]: > 100 µM | TGI [18]: > 100 µM | CC50 [18, 49]: > 100 µM | Activity [1]: 22.38% | GI50 [19]: > 100 µM | TGI [19]: > 100 µM | CC50 [19, 49]: > 100 µM | TGI [20]: > 100 µM | CC50 [20, 49]: > 100 µM | GI50 [21]: > 100 µM | LC50 (50% cell kill) [21]: > 100 µM | TGI [21]: > 100 µM | GI50 [22]: 2.22 µM | LC50 [22]: > 100 µM | TGI [22]: 4.08 µM | LC50 [23]: > 100 µM | TGI [23]: > 100 µM | Activity [2]: 2.29% | GI50 [24]: 3.36 µM | LC50 (50% cell kill) [24]: > 100 µM | TGI [24]: > 100 µM | Activity [3]: 37.47% | Activity [4]: 11.9% | GI50 [25]: 3.13 µM | TGI [25]: > 100 µM | CC50 [25, 49]: > 100 µM | GI50 [26]: 1.87 µM | GI50 [27]: 3 µM | TGI [27]: > 100 µM | CC50 [27, 49]: > 100 µM | Activity [5]: -20.65% | Activity [6]: 57.11% | Activity [7]: 26.04% | TGI [28]: > 100 µM | CC50 [28, 49]: > 100 µM | GI50 [29]: 0.87 µM | LC50 (concentration giving 50% cell kill) [29]: > 100 µM | TGI [29]: 9.19 µM | residual activity [8]: 8% | Activity [9]: 75.21% | GI50 [30]: 5.61 µM | TGI [30]: > 100 µM | CC50 [30, 49]: > 100 µM | Activity [10]: 37% | residual activity [11]: 78% | Activity [12]: 90.68% | Activity [13]: -8.54% | Activity [14]: 101.93% | Activity [31]: 78.07% | TGI [32]: > 100 µM | CC50 [32, 49]: > 100 µM | Activity [15]: 49.87% | GI50 [33]: > 100 µM | TGI [33]: > 100 µM | CC50 [33, 49]: > 100 µM | GI50 [34]: > 100 µM | TGI [34]: > 100 µM | CC50 [34, 49]: > 100 µM | GI50 [35]: > 100 µM | LC50 (50% cell kill) [35]: > 100 µM | TGI [35]: > 100 µM | TGI [36]: > 100 µM | CC50 [36, 49]: > 100 µM | TGI [37]: > 100 µM | CC50 [37, 49]: > 100 µM | GI50 [38]: > 100 µM | TGI [38]: > 100 µM | CC50 [38, 49]: > 100 µM | TGI [39]: > 100 µM | CC50 [39, 49]: > 100 µM | GI50 [40]: > 100 µM | TGI [40]: > 100 µM | CC50 [40, 49]: > 100 µM | GI50 [41]: > 100 µM | TGI [41]: > 100 µM | CC50 [41, 49]: > 100 µM | TGI [42]: > 100 µM | CC50 [42, 49]: > 100 µM | TGI [43]: > 100 µM | CC50 [43, 49]: > 100 µM | GI50 [44]: 2.62 µM | CC50 [44, 49]: > 100 µM | GI50 [45]: > 100 µM | TGI [45]: > 100 µM | CC50 [45, 49]: > 100 µM | Activity [16]: 89.52% | GI50 [46]: 3.64 µM | TGI [46]: > 100 µM | CC50 [46, 49]: > 100 µM | TGI [47]: > 100 µM | CC50 [47, 49]: > 100 µM | TGI [48]: > 100 µM | CC50 [48, 49]: > 100 µM

Cc1ccc(C(=O)Nc2c(NC(=O)CN3CCCC3)ccc3c2C(=O)c2ccccc2C3=O)cc1
Activity [1]: 82.17% | Activity [2]: 65.6% | Activity [3]: 61.05% | Activity [4]: 65.15% | Activity [5]: 76.82% | Activity [6]: 47.06% | Activity [7]: 48.2% | residual activity [8]: 3% | Activity [9]: 113.43% | Activity [10]: 73.34% | residual activity [11]: 81% | Activity [12]: 59.33% | Activity [13]: 96.11% | Activity [14]: 86.85% | Activity [31]: 65.93% | Activity [15]: 82.23% | Activity [16]: 73.29%
